Sampled rows, rich in hits. Any-hit rate of the full collection: about 2.3%.
TRPC4 inh = blocks the mouse TRPC4 cation channel. Q9QUQ5. HEK293 TRPC4beta/mu-opioid, DAMGO-evoked Fluo4 calcium flux; hits give low values. B-score at 10 µM. 300,000 tested, 0.39% active. AID 2247;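 active = B-score over 3 SD under the library average, no early fluorescence shift, positive overall ratio signal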
Target sequence (Q9QUQ5 whole entry, looked up): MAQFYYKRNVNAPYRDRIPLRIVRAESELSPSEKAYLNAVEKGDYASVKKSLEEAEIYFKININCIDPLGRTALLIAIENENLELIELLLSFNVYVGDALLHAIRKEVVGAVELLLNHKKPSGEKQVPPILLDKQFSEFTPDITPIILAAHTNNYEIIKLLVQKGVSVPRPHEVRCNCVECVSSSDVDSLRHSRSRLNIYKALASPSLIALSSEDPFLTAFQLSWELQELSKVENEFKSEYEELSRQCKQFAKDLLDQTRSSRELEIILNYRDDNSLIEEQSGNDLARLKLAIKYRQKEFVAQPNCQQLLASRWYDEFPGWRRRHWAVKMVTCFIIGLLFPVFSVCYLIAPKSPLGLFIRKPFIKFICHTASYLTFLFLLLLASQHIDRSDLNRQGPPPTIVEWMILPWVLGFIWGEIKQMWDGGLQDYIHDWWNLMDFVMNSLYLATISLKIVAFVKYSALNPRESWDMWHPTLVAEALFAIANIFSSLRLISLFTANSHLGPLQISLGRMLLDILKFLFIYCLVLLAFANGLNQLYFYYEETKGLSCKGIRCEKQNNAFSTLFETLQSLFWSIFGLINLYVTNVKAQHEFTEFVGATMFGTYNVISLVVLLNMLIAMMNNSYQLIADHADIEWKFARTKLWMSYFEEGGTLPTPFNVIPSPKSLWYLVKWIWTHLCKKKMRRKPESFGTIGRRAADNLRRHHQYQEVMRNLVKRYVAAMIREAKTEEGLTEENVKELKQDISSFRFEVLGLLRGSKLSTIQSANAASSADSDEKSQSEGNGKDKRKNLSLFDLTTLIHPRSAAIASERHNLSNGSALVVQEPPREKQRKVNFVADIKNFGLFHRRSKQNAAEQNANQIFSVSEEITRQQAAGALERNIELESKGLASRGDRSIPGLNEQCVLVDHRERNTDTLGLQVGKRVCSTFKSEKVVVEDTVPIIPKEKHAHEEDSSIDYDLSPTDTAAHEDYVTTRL
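Material: HEK293 cells with stable TRPC4beta plus mu-opioid receptor expression; probe or stimulus: DAMGO in two steps, submaximal then maximal; technique: Fluo4 calcium fluorescence by kinetic imaging, 5 s 1 Hz baseline; measure: integrated fluorescence ratio relative to baseline, converted to per-well B score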
TRPC4 act = TRPC4 (mouse) channel activation; B-score at 10 µM; AID 2237; HEK293 TRPC4beta/mu-opioid, Fluo4 calcium fluorescence; hits give high values; 310,000 tested, 0.49% active; Q9QUQ5;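 active = B-score above 5 SD of library B-scores, and initial fluorescence ratio not above library mean plus 5 SD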;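 also: positive B-score marks a calcium rise read as TRPC4 activation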
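Material: TRPC4beta and mu-opioid receptor HEK293 stable cells | Incubation: 45 min room-temperature Fluo4 loading, 110 s read | Detection: Kinetic Fluo4 calcium fluorescence | Measure: Integrated baseline-normalised fluorescence ratio, converted to per-well B score | Benchmarks: Low control buffer alone, high control maximal DAMGO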
TRPC6 activator = activators of mouse TRPC6 channel; Q61143; HEK293-TRPC6 membrane potential dye fluorescence; hits give high values; 310,000 tested, 0.13% active; B-score at 10 µM;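 active = B-score of the integrated fluorescence ratio above library mean plus 3 SD, and starting fluorescence ratio within library mean plus 5 SD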;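 also: higher score means more depolarization so channel activation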
TRPC6 inh = inhibitors of mouse TRPC6 channel; Q61143; 310,000 tested, 1.1% active; B-score at 10 µM; HEK293-TRPC6, membrane potential dye, ACh-evoked depolarization; hits give low values; AID 2553;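 active = B-score under library mean minus 3 SD, initial fluorescence not abnormally high, positive integrated signal ratio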;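 also: B-score derived from integrated fluorescence ratio over the kinetic read; more negative B-score means stronger inhibition of depolarization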
TRPC4 PAM = TRPC4 (mouse) allosteric potentiation; Q9QUQ5; HEK293 TRPC4beta/mu-opioid, DAMGO EC20, Fluo-4 Ca2+ flux; hits give high values; B-score at 10 µM; 310,000 tested, 0.42% active; AID 2227;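 active = B-score of calcium response area above 5 SD of library B-scores, with initial fluorescence ratio within 5 SD of library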
TRPC4 spec 2 = second check of whether TRPC6 inhibitors also affect mouse TRPC4; shares compounds with TRPC6 inh; HEK293 TRPC4/MOR, membrane potential dye fluorescence; channel activated by saturating DAMGO dose; inhibition, % at 10 µM; 920 tested, 42% active; AID 2776;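 active = compounds whose fluorescence signal differed from control wells by over 3 SD, either direction, in both duplicate plates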
TRPC4 spec = selectivity of TRPC6 inhibitors: effect on mouse TRPC4; shares compounds with TRPC6 inh; HEK293 TRPC4/mu-opioid, membrane potential fluorescence; 920 tested, 61% active; activity change, negative = inhibition, % at 10 µM;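 active = rise or fall in signal beyond 3 SD of buffer-only wells in both replicate plates, either sign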;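 also: integrated kinetic ratio of fluorescence range over baseline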
HEK293 MPD ctr 2-1 = second check of TRPC6 inhibitor effects in parental HEK293 cells; shares compounds with TRPC6 inh; parental HEK293 membrane potential dye fluorescence; maximal acetylcholine challenge after compound addition; signal change vs control, % at 10 µM; 920 tested, 31% active; AID 2779;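 active = membrane potential signal moving either way by over 3 SD of the maximum-effect control, in both duplicate plates, meaning non-specific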
HEK293 MPD ctr-1 = checks TRPC6 inhibitor effects in parental HEK293 cells; shares compounds with TRPC6 inh; parental HEK293 membrane potential dye fluorescence; membrane potential signal change, % at 10 µM; 920 tested, 60% active;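 active = membrane potential signal shifting up or down by more than 3 SD of buffer-only wells, on both duplicate plates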
HEK293 MPD ctr-2 = parental HEK293 nonspecific activity of TRPC6 modulators. shares compounds with TRPC6 inh. membrane potential signal change, % at 10 µM. 2,400 tested, 51% active. membrane potential dye fluorescence;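 active = membrane potential signal moves up or down beyond 5 SD from buffer-only wells, on both duplicate plates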
HEK293 MPD ctr 2-2 = parental HEK293 nonspecific activity of TRPC6 modulators, second screen; shares compounds with TRPC6 inh; 2,400 tested, 14% active; inhibition, % at 10 µM; AID 488926; membrane potential dye fluorescence; after compound, maximal acetylcholine stimulation;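 active = membrane potential signal drops by more than 5 SD from the mean control signal, in both duplicate plates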
TRPC4 ctr mod = selectivity of TRPC6 modulators against mouse TRPC4; shares compounds with TRPC6 inh; HEK293 TRPC4/mu-opioid, membrane potential fluorescence; percent change from control (negative = decrease, positive = increase), % at 10 µM; 2,400 tested, 69% active; AID 488927;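 active = membrane potential signal moved up or down beyond 5 SD of buffer control wells, in both duplicate plates, actives on both sides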
TRPC4/MOR inh 2 = second check of whether TRPC6 modulators also affect mouse TRPC4. HEK293 TRPC4/mu-opioid, membrane potential dye fluorescence; stimulated with maximal-effect DAMGO. inhibition, % at 10 µM. shares compounds with TRPC6 inh. 2,400 tested, 55% active;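 active = drop in membrane potential signal beyond 5 SD of the control wells in both duplicate plates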;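 also: TRPC4 counter screen for TRPC6 hits run under conditions tuned for TRPC6 not TRPC4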
TRPC6 inh conf = confirmation of mouse TRPC6 inhibitors | shares compounds with TRPC6 inh | HEK293-TRPC6, membrane potential dye, ACh-evoked depolarization | inhibition, % at 10 µM | 3,300 tested, 43% active;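 active = fluorescence ratio falls more than 5 SD below the full-stimulation control mean, in both duplicate runs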;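 also: integrated fluorescence ratio of peak minus minimum over baseline after agonist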
TRPC6 act conf = mouse TRPC6 activator confirmation | shares compounds with TRPC6 inh | HEK293-TRPC6 membrane potential dye fluorescence, FDSS | activation, % at 10 µM | 2,800 tested, 11% active | AID 488961;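 active = ratio signal rise beyond 5 SD above unstimulated control wells' mean, seen in both duplicate runs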
Numbers stand for hits; i = inactive; nt = no result given.

SMILES | TRPC4 inh | TRPC4 act | TRPC6 activator | TRPC6 inh | TRPC4 PAM | HEK293 MPD ctr-2 | HEK293 MPD ctr 2-2 | TRPC4 ctr mod | TRPC4/MOR inh 2 | TRPC6 inh conf | TRPC6 act conf | others
Cc1c(CCOC(=O)C23CC4CC(CC(C4)C2)C3)sc[n+]1Cc1ccccc1 | i | i | i | -7.5 | i | nt | nt | nt | nt | 88% | i | TRPC4 spec 2=i;TRPC4 spec=i;HEK293 MPD ctr 2-1=-9.5%;HEK293 MPD ctr-1=i
O=C(O)Cc1sc(-c2ccccc2Cl)nc1-c1ccccc1 | i | i | i | -6.18 | i | i | i | i | i | i | i
Cc1ccc(Nc2nc(N/N=C/c3c[nH]c4ccccc34)nc(N3CCOCC3)n2)cc1 | i | i | i | i | i | nt | nt | nt | nt | nt | nt
Cn1cnc([N+](=O)[O-])c1Sc1ccc(Br)cc1 | i | i | i | i | i | nt | nt | nt | nt | nt | nt
O=C(CSc1nnc(-c2ccccn2)o1)Nc1ccccc1F | i | i | i | i | i | nt | nt | nt | nt | nt | nt
COc1ccccc1Nc1nc(N)nc(CSC(=S)N2CCCCC2C)n1 (stereo not given) | i | i | i | -7.75 | i | nt | nt | nt | nt | i | i | TRPC4 spec 2=i;TRPC4 spec=i;HEK293 MPD ctr 2-1=i;HEK293 MPD ctr-1=i
CCn1cc(C(=O)NC(=S)Nc2cccc(O)c2)cn1 | i | i | i | i | i | nt | nt | nt | nt | nt | nt
COc1cc2nc(NCCCN3CCN(C)CC3)n3nc(-c4ccccc4)nc3c2cc1OC | i | i | i | -6.6 | i | -75.0% | i | i | 63.0% | i | i
O=C(O)c1ccc(N/N=C/C2=C(N3CCOCC3)C(=C\c3ccccc3)/CC2)cc1 | i | 51 | 22 | i | i | 856% | i | 191% | i | i | 350%
Cc1cc(C)n(-c2ccc(C(F)(F)F)cc2[N+](=O)[O-])n1 | i | i | i | -5.3 | i | i | i | 9.5% | i | i | i
COc1ccc(-c2nc3n(c2C)Cc2ccccc2-3)cc1 | i | i | i | -6.2 | i | -70% | i | -14% | 52% | i | i
CCOC(=O)C1(CCOc2ccccc2)CCN(Cc2cc(OC)c3c(c2)OCO3)CC1 | i | i | i | i | i | nt | nt | nt | nt | nt | nt
CC12CCC(C(=O)Nc3cccc(Cl)c3Cl)([C@H](Br)C1=O)C2(C)C (stereo not given in full) | i | i | i | i | i | nt | nt | nt | nt | nt | nt
C[N+]1(CCOC(=O)C2(c3ccccc3)CCCC2)CCCCC1 | i | i | i | -11 | i | nt | nt | nt | nt | 78% | i | TRPC4 spec 2=i;TRPC4 spec=i;HEK293 MPD ctr 2-1=-16%;HEK293 MPD ctr-1=i
Cc1ccc(C(OCCN(C)C)c2cccc(C(F)(F)F)c2)cc1 (stereo not given) | i | i | i | -5.4 | i | i | i | 18% | 38% | i | nt
